Article PMC7658932 (ACS Omega, 2020)

Assays:
[1] = Radiolabeling efficiency/kinetics of chelators with ^177Lu; assay type: physicochemical; conditions: 1 min, pH 5.5, RT, TLC, triplicate
Summary of the method: (§1)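 Test compound (20 μg) in Chelex-treated 0.25 M NH4OAc (pH 5.5) was mixed with 90YCl3 or 177LuCl3 (2.22 MBq, 60 μCi, in 0.05 M HCl) using acid-washed, metal-free plasticware. The mixture was shaken at 1000 rpm at RT for 1 h. Aliquots taken at set times were run on silica gel ITLC in acetonitrile/water 3:2 and scanned by radio-TLC. Complex ran at ~50 mm, free radionuclide at ~30 mm.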

[2] = Radiolabeling efficiency/kinetics of chelators with ^90Y; assay type: physicochemical; conditions: pH 5.5, RT, TLC, triplicate
Summary of the method: as §1

O=C(O)CN1CCN(CCN(CC(=O)O)CC(=O)O)CCN(CC(CCCc2ccc([N+](=O)[O-])cc2)N(CC(=O)O)CC(=O)O)CC1 (stereo not drawn) [3p-C-NEPA, 2-{[2-(4-{2-[Bis(carboxymethyl)amino]-5-(4-nitrophenyl)pentyl}-7-(carboxymethyl)-1,4,7-triazonan-1-yl)ethyl](carboxymethyl)amino}acetic acid]
radiolabeling efficiency (%) [1]: > 97% | radiolabeling efficiency (%) ([2]; 1 min): > 97% | radiolabeling efficiency (%) ([2]; 10 min): > 99%
